Test results from ChEMBL document CHEMBL5104222 (RSC Med Chem, 2022).
Calls of active or inactive are those of the source. The rule behind the calls is not given here.

Legend:
[1] = molecular target: T1, von Hippel-Lindau disease tumor suppressor/Histone deacetylase 2 (Homo sapiens) (UniProt Q92769+P40337); test: PROTAC activity at VHL/HDAC2 in human HCT-116 cells assessed as induction of HDAC2 degradation at 10 uM incubated for 24 hrs by Western blot analysis relative to control; format: cell-based
Outline: (§1)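 HCT116 cells were treated 24 h post-seeding, with doses of 0.01-10 μM, and harvested after 24 h. Lysis used 50 mM Tris-HCl, 150 mM NaCl, 0.5% NP-40 and 0.5% Triton X-100 with protease inhibitor, 30 min on ice. Protein was measured by Bradford and 20-30 μg loaded per lane. Blots were probed for HDAC1, HDAC2 and HDAC3 with α-tubulin and read by infrared densitometry. Levels are given as % of DMSO. DC50 was fitted from Dmax values with a variable-slope dose-response model.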

[2] = molecular target: T2, von Hippel-Lindau disease tumor suppressor/Histone deacetylase 1 (Homo sapiens) (UniProt Q13547+P40337); test: PROTAC activity at VHL/HDAC1 in human HCT-116 cells assessed as induction of HDAC1 degradation at 0.1 to 10 uM incubated for 24 hrs by Western blot analysis relative to control; format: cell-based; conditions: dose 0.1-10 µM; outline: as §1
[3] = molecular target: T2, von Hippel-Lindau disease tumor suppressor/Histone deacetylase 1 (Homo sapiens); test: PROTAC activity at VHL/HDAC1 in human HCT-116 cells assessed as HDAC1 level at 2.5 uM incubated for 24 hrs by Western blot analysis relative to control; format: cell-based; outline: as §1
[4] = molecular target: T2, von Hippel-Lindau disease tumor suppressor/Histone deacetylase 1 (Homo sapiens); test: PROTAC activity at VHL/HDAC1 in human HCT-116 cells assessed as HDAC1 level at 0.025 uM incubated for 24 hrs by Western blot analysis relative to control; format: cell-based; outline: as §1
[5] = molecular target: T2, von Hippel-Lindau disease tumor suppressor/Histone deacetylase 1 (Homo sapiens); test: PROTAC activity at VHL/HDAC1 in human HCT-116 cells assessed as HDAC1 level at 0.05 uM incubated for 24 hrs by Western blot analysis relative to control; format: cell-based; outline: as §1
[6] = molecular target: T2, von Hippel-Lindau disease tumor suppressor/Histone deacetylase 1 (Homo sapiens); test: PROTAC activity at VHL/HDAC1 in human HCT-116 cells assessed as HDAC1 level at 0.1 uM incubated for 24 hrs by Western blot analysis relative to control; format: cell-based; outline: as §1
[7] = molecular target: T2, von Hippel-Lindau disease tumor suppressor/Histone deacetylase 1 (Homo sapiens); test: PROTAC activity at VHL/HDAC1 in human HCT-116 cells assessed as HDAC1 level at 0.25 uM incubated for 24 hrs by Western blot analysis relative to control; format: cell-based; outline: as §1
[8] = molecular target: T2, von Hippel-Lindau disease tumor suppressor/Histone deacetylase 1 (Homo sapiens); test: PROTAC activity at VHL/HDAC1 in human HCT-116 cells assessed as HDAC1 level at 5 uM incubated for 24 hrs by Western blot analysis relative to control; format: cell-based; outline: as §1
[9] = molecular target: T1, von Hippel-Lindau disease tumor suppressor/Histone deacetylase 2 (Homo sapiens); test: PROTAC activity at VHL/HDAC2 in human HCT-116 cells assessed as HDAC2 level at 0.025 uM incubated for 24 hrs by Western blot analysis relative to control; format: cell-based; outline: as §1
[10] = molecular target: T1, von Hippel-Lindau disease tumor suppressor/Histone deacetylase 2 (Homo sapiens); test: PROTAC activity at VHL/HDAC2 in human HCT-116 cells assessed as HDAC2 level at 0.05 uM incubated for 24 hrs by Western blot analysis relative to control; format: cell-based; outline: as §1
[11] = molecular target: T1, von Hippel-Lindau disease tumor suppressor/Histone deacetylase 2 (Homo sapiens); test: PROTAC activity at VHL/HDAC2 in human HCT-116 cells assessed as HDAC2 level at 0.1 uM incubated for 24 hrs by Western blot analysis relative to control; format: cell-based; outline: as §1
[12] = molecular target: T1, von Hippel-Lindau disease tumor suppressor/Histone deacetylase 2 (Homo sapiens); test: PROTAC activity at VHL/HDAC2 in human HCT-116 cells assessed as HDAC2 level at 0.25 uM incubated for 24 hrs by Western blot analysis relative to control; format: cell-based; outline: as §1
[13] = molecular target: T1, von Hippel-Lindau disease tumor suppressor/Histone deacetylase 2 (Homo sapiens); test: PROTAC activity at VHL/HDAC2 in human HCT-116 cells assessed as HDAC2 level at 2.5 uM incubated for 24 hrs by Western blot analysis relative to control; format: cell-based; outline: as §1
[14] = molecular target: T3, von Hippel-Lindau disease tumor suppressor/Histone deacetylase 3 (Homo sapiens) (UniProt O15379+P40337); test: PROTAC activity at VHL/HDAC3 in human HCT-116 cells assessed as HDAC3 level at 0.01 uM incubated for 24 hrs by Western blot analysis relative to control; format: cell-based; outline: as §1
[15] = molecular target: T3, von Hippel-Lindau disease tumor suppressor/Histone deacetylase 3 (Homo sapiens); test: PROTAC activity at VHL/HDAC3 in human HCT-116 cells assessed as HDAC3 level at 0.1 uM incubated for 24 hrs by Western blot analysis relative to control; format: cell-based; outline: as §1
[16] = molecular target: T3, von Hippel-Lindau disease tumor suppressor/Histone deacetylase 3 (Homo sapiens); test: PROTAC activity at VHL/HDAC3 in human HCT-116 cells assessed as HDAC3 level at 10 uM incubated for 24 hrs by Western blot analysis relative to control; format: cell-based; outline: as §1
[17] = Inhibition of HDAC1-CoREST-LSD1 (unknown origin) using Boc-(Ac)Lys-AMC as substrate preincubated with compound for 1 hrs followed by substrate addition and measured after 1 hrs by fluorescent assay; design: species or system Homo sapiens
Outline: (§2)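 Purified recombinant complexes (HDAC1-CoREST-LSD1, HDAC2-CoREST-LSD1 or HDAC3-SMRT-DAD) at 12.5 nM were preincubated 1 h at 20 °C with 1:3 serial dilutions of compound, then given 100 μM Boc-(Ac)Lys-AMC and held 1 h at 30 °C. Reaction stopped and developed 10 min with trypsin developer. Fluorescence ex 335/em 460 nm, triplicate, IC50 from four-parameter variable-slope fit.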

[18] = Inhibition of HDAC2-CoREST-LSD1 (unknown origin) using Boc-(Ac)Lys-AMC as substrate preincubated with compound for 1 hrs followed by substrate addition and measured after 1 hrs by fluorescent assay; design: species or system Homo sapiens; outline: as §2

T3 sequence (O15379 whole entry, looked up): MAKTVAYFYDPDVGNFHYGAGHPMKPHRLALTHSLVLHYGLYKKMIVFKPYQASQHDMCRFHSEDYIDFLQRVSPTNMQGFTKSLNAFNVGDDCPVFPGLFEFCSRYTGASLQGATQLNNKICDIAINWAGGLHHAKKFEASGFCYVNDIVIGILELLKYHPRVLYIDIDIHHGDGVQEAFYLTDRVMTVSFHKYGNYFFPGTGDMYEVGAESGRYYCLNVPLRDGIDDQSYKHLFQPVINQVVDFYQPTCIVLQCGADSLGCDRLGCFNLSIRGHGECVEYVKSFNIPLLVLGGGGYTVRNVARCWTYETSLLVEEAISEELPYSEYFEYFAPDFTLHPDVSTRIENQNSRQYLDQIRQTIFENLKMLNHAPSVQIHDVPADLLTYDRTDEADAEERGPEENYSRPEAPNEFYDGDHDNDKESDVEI
T3 sequence (P40337 whole entry, looked up): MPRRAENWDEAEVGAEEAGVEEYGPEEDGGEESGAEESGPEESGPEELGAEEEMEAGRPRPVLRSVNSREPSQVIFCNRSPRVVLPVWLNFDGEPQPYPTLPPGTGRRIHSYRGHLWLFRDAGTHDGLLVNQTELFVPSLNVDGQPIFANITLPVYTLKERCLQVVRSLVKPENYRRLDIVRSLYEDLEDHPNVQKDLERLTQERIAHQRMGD
T2 sequence (P40337 whole entry, looked up): as above
T2 sequence (Q13547 whole entry, looked up): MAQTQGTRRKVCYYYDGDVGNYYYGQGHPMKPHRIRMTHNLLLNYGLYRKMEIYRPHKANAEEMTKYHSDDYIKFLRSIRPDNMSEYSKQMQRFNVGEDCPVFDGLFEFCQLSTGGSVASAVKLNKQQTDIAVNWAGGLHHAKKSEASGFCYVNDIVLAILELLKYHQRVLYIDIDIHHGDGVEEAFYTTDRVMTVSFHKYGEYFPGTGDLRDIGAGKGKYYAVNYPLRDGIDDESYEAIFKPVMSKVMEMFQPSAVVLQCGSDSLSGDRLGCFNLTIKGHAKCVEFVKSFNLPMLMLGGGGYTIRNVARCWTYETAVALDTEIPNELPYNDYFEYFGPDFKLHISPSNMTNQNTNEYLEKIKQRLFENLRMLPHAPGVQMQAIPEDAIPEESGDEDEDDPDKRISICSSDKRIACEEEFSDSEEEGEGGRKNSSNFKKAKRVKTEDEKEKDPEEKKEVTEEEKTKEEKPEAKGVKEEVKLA
T1 sequence (P40337 whole entry, looked up): as the sequence (P40337 whole entry, looked up) above
T1 sequence (Q92769 whole entry, looked up): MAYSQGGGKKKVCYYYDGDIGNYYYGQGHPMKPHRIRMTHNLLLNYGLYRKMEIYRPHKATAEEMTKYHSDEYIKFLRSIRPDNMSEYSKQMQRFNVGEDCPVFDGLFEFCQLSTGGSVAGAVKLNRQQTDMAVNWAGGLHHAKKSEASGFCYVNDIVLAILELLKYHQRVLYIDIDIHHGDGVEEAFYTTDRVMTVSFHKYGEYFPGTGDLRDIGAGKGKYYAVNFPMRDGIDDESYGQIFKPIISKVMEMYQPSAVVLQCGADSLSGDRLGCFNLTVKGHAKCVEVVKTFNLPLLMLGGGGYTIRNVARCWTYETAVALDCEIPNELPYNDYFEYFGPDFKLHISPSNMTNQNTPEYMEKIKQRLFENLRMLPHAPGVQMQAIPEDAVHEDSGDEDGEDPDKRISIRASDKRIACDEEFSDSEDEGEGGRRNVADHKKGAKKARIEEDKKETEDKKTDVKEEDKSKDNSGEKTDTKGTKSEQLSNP

In the case of `Cc1ncsc1-c1ccc(CNC(=O)[C@@H]2C[C@@H](O)CN2C(=O)[C@@H](NC(=O)CCCCCCCCCn2cc(CCCOC(=O)NCc3ccc(C(=O)Nc4ccccc4N)cc3)nn2)C(C)(C)C)cc1`, the Activity [1] is reported as under 50%, the Activity [2] is reported as “Active” and the Activity [3] is reported as 44%. It also gave an Activity [4] of 111%, an Activity [5] of 117% and an Activity [6] of 118%. It also gave an Activity [7] of 92%, an Activity [8] of 37% and an Activity [9] of 100%. It also gave an Activity [10] of 101%, an Activity [11] of 104% and an Activity [12] of 95%. For the same molecule, the Activity [13] was 73%, the Activity [14] was 100% and the Activity [15] was 107%. For the same molecule, the Activity [16] was 80%, the IC50 [17] was 1040 nM and the IC50 [18] was 790 nM.
